# From ChEMBL document CHEMBL3232844, “Synthesis and structure activity relationships of schweinfurthin indoles” (2014)
# Experiments:
# Assay type in all cases: functional
# [1] = Cytotoxicity against human OVCAR4 cells
# How it was run: (§1)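 Tested in a 60-cell-line human tumor panel screen; the read-out is growth inhibition, reported as GI50 for each cell line.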
# HOP-62 = experiment: Cytotoxicity against human HOP62 cells; how it was run: as §1
# T47D = experiment: Cytotoxicity against human T47D cells
# How it was run: (§2)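 Cell line run as part of the 60-cell-line screening panel; growth inhibition was reported as a GI50 for each line.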
# SK-OV-3 = experiment: Cytotoxicity against human SKOV3 cells; how it was run: as §1
# MDA-MB-435 = experiment: Cytotoxicity against human MDA-MB-435 cells; how it was run: as §1
# [2] = Cytotoxicity against human OVCAR3 cells; how it was run: as §1
# SF-295 = experiment: Cytotoxicity against human SF295 cells; how it was run: as §1
# SR = experiment: Cytotoxicity against human SR cells; how it was run: as §2
# [3] = Cytotoxicity against human HCT15 cells; how it was run: as §1
# NCI-H23 = experiment: Cytotoxicity against human NCI-H23 cells; how it was run: as §1
# KM12 = experiment: Cytotoxicity against human KM12 cells; how it was run: as §1
# CCRF-CEM = experiment: Cytotoxicity against human CCRF-CEM cells
# DU-145 = experiment: Cytotoxicity against human DU145 cells; how it was run: as §1
# MDA-MB-468 = experiment: Cytotoxicity against human MDA-MB-468 cells; how it was run: as §1
# TK-10 = experiment: Cytotoxicity against human TK10 cells; how it was run: as §2
# MDA-MB-231 = experiment: Cytotoxicity against human MDA-MB-231 cells; how it was run: as §1
# HCC 2998 = experiment: Cytotoxicity against human HCC2998 cells; how it was run: as §1
# K562 = experiment: Cytotoxicity against human K562 cells; how it was run: as §1
# M14 = experiment: Cytotoxicity against human M14 cells; how it was run: as §1
# HL-60(TB) = experiment: Cytotoxicity against human HL-60(TB) cells
# How it was run: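 Tested within the NCI 60-cell-line screen, with GI50 as the read-out. Values are the average of two independent experiments. The lowest concentration tested was 10 nM.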
# NCI-H460 = experiment: Cytotoxicity against human NCI-H460 cells; how it was run: as §1
# HCT-116 = experiment: Cytotoxicity against human HCT116 cells; how it was run: as §1
# SK-MEL-2 = experiment: Cytotoxicity against human SK-MEL-2 cells; how it was run: as §1
# SF-539 = experiment: Cytotoxicity against human SF539 cells; how it was run: as §1
# IGROV-1 = experiment: Cytotoxicity against human IGROV1 cells; how it was run: as §1
# NCI-H226 = experiment: Cytotoxicity against human NCI-H226 cells; how it was run: as §1
# [4] = Cytotoxicity against human UACC257 cells; how it was run: as §2
# PC-3 = experiment: Cytotoxicity against human PC3 cells; how it was run: as §1
# HT-29 = experiment: Cytotoxicity against human HT-29 cells; how it was run: as §1
# 786-0 = experiment: Cytotoxicity against human 786-0 cells; how it was run: as §1
# COLO 205 = experiment: Cytotoxicity against human COLO205 cells; how it was run: as §1
# SNB-75 = experiment: Cytotoxicity against human SNB75 cells; how it was run: as §2
# LOX IMVI = experiment: Cytotoxicity against human LOXIMVI cells; how it was run: as §1
# [5] = Cytotoxicity against human OVCAR8 cells; how it was run: as §1
# CAKI-1 = experiment: Cytotoxicity against human Caki1 cells; how it was run: as §1
# [6] = Cytotoxicity against human NCI-ADR-RES cells; how it was run: as §1
# MCF7 = experiment: Cytotoxicity against human MCF7 cells; how it was run: as §1
# [7] = Cytotoxicity against human UACC62 cells; how it was run: as §2
# MOLT-4 = experiment: Cytotoxicity against human MOLT4 cells; how it was run: as §1
# BT-549 = experiment: Cytotoxicity against human BT549 cells; how it was run: as §1
# SK-MEL-5 = experiment: Cytotoxicity against human SK-MEL-5 cells; how it was run: as §1
# RXF 393 = experiment: Cytotoxicity against human RXF393 cells; how it was run: as §1
# SF-268 = experiment: Cytotoxicity against human SF268 cells; how it was run: as §1
# [8] = read-out: pLC50 (the source's name) (converted)
compound,measurement,setting,value
COc1cc(/C=C/c2cc(OC)c3c(CC=C(C)C)c[nH]c3c2)cc2c1O[C@]1(C)CC[C@@H](O)C(C)(C)[C@H]1C2,GI50,[1]; OVCAR-4,2.45 µM
same,CC50,"[1]; OVCAR-4, read-out: pLC50 (the source's name) (converted)",> 100 µM
same,TGI,"[1]; OVCAR-4, read-out: pTGI (converted)",33.1 µM
same,GI50,HOP-62,0.0871 µM
same,CC50,HOP-62; [8],2.34 µM
same,TGI,HOP-62; read-out: pTGI (converted),0.479 µM
same,GI50,T47D,1.74 µM
same,CC50,T47D; [8],> 100 µM
same,TGI,T47D; read-out: pTGI (converted),17 µM
same,GI50,SK-OV-3,0.776 µM
same,LC50,SK-OV-3,67.6 µM
same,TGI,SK-OV-3; read-out: pTGI (converted),7.24 µM
same,GI50,MDA-MB-435,0.646 µM
same,CC50,MDA-MB-435; [8],74.1 µM
same,TGI,MDA-MB-435; read-out: pTGI (converted),9.12 µM
same,GI50,[2]; OVCAR-3,2.82 µM
same,CC50,"[2]; OVCAR-3, read-out: pLC50 (the source's name) (converted)",38 µM
same,TGI,"[2]; OVCAR-3, read-out: pTGI (converted)",12 µM
same,GI50,SF-295; read-out: GI50,0.048 µM
same,GI50,SF-295; read-out: pGI50 (converted),0.0479 µM
same,CC50,SF-295; [8],0.871 µM
same,TGI,SF-295; read-out: pTGI (converted),0.219 µM
same,GI50,SR,0.324 µM
same,CC50,SR; [8],> 100 µM
same,TGI,SR; read-out: pTGI (converted),5.5 µM
same,GI50,[3]; HCT-15,0.174 µM
same,CC50,"[3]; HCT-15, read-out: pLC50 (the source's name) (converted)",6.17 µM
same,TGI,"[3]; HCT-15, read-out: pTGI (converted)",1.35 µM
same,GI50,NCI-H23,0.646 µM
same,CC50,NCI-H23; [8],26.9 µM
same,TGI,NCI-H23; read-out: pTGI (converted),3.55 µM
same,GI50,KM12,0.355 µM
same,CC50,KM12; [8],7.94 µM
same,TGI,KM12; read-out: pTGI (converted),1.7 µM
same,GI50,CCRF-CEM,0.209 µM
same,CC50,CCRF-CEM; [8],> 100 µM
same,TGI,CCRF-CEM; read-out: pTGI (converted),0.851 µM
same,GI50,DU-145,2.04 µM
same,LC50 (50% lethal concentration),DU-145,46.8 µM
same,TGI,DU-145; read-out: pTGI (converted),15.1 µM
same,GI50,MDA-MB-468,0.195 µM
same,LC50,MDA-MB-468,10.5 µM
same,TGI,MDA-MB-468; read-out: pTGI (converted),1.1 µM
same,GI50,TK-10,2.75 µM
same,LC50,TK-10,66.1 µM
same,TGI,TK-10; read-out: pTGI (converted),17.4 µM
same,GI50,MDA-MB-231,0.269 µM
same,LC50,MDA-MB-231,30.9 µM
same,TGI,MDA-MB-231; read-out: pTGI (converted),2.4 µM
same,GI50,HCC 2998,2.51 µM
same,CC50,HCC 2998; [8],53.7 µM
same,TGI,HCC 2998; read-out: pTGI (converted),15.8 µM
same,GI50,K562,0.309 µM
same,CC50,K562; [8],> 100 µM
same,TGI,K562; read-out: pTGI (converted),1.38 µM
same,GI50,M14,0.525 µM
same,CC50,M14; [8],46.8 µM
same,TGI,M14; read-out: pTGI (converted),2.82 µM
same,GI50,HL-60(TB),0.191 µM
same,CC50,HL-60(TB); [8],85.1 µM
same,TGI,HL-60(TB); read-out: pTGI (converted),2.45 µM
same,GI50,NCI-H460,0.372 µM
same,CC50,NCI-H460; [8],17 µM
same,TGI,NCI-H460; read-out: pTGI (converted),2.19 µM
same,GI50,HCT-116,0.417 µM
same,CC50,HCT-116; [8],57.5 µM
same,TGI,HCT-116; read-out: pTGI (converted),12.6 µM
same,GI50,SK-MEL-2,0.331 µM
same,CC50,SK-MEL-2; [8],11 µM
same,TGI,SK-MEL-2; read-out: pTGI (converted),1.58 µM
same,GI50,SF-539,0.0501 µM
same,CC50,SF-539; [8],2.51 µM
same,TGI,SF-539; read-out: pTGI (converted),0.309 µM
same,GI50,IGROV-1,1.66 µM
same,CC50,IGROV-1; [8],> 100 µM
same,TGI,IGROV-1; read-out: pTGI (converted),41.7 µM
same,GI50,NCI-H226,2.69 µM
same,CC50,NCI-H226; [8],32.4 µM
same,TGI,NCI-H226; read-out: pTGI (converted),9.77 µM
same,GI50,[4]; UACC-257,2.09 µM
same,CC50,"[4]; UACC-257, read-out: pLC50 (the source's name) (converted)",49 µM
same,TGI,"[4]; UACC-257, read-out: pTGI (converted)",12.9 µM
same,GI50,PC-3,0.24 µM
same,LC50,PC-3,> 100 µM
same,TGI,PC-3; read-out: pTGI (converted),17.4 µM
same,GI50,HT-29,0.107 µM
same,CC50,HT-29; [8],2.82 µM
same,TGI,HT-29; read-out: pTGI (converted),0.708 µM
same,GI50,786-0,0.0501 µM
same,LC50 (concentration killing 50% of cells),786-0,0.891 µM
same,TGI,786-0; read-out: pTGI (converted),0.302 µM
same,GI50,COLO 205,0.219 µM
same,CC50,COLO 205; [8],1.55 µM
same,TGI,COLO 205; read-out: pTGI (converted),0.479 µM
same,GI50,SNB-75,0.0891 µM
same,CC50,SNB-75; [8],75.9 µM
same,TGI,SNB-75; read-out: pTGI (converted),2.69 µM
same,GI50,LOX IMVI,0.295 µM
same,CC50,LOX IMVI; [8],4.47 µM
same,TGI,LOX IMVI; read-out: pTGI (converted),1.29 µM
same,GI50,[5]; OVCAR-8,3.8 µM
same,CC50,"[5]; OVCAR-8, read-out: pLC50 (the source's name) (converted)",74.1 µM
same,TGI,"[5]; OVCAR-8, read-out: pTGI (converted)",23.4 µM
same,GI50,CAKI-1,0.347 µM
same,LC50,CAKI-1,53.7 µM
same,TGI,CAKI-1; read-out: pTGI (converted),2.19 µM
same,GI50,[6],2.88 µM
same,CC50,[6]; [8],> 100 µM
same,TGI,[6]; read-out: pTGI (converted),28.8 µM
same,GI50,MCF7,0.398 µM
same,LC50,MCF7,19.1 µM
same,TGI,MCF7; read-out: pTGI (converted),3.72 µM
same,GI50,[7]; UACC-62,0.229 µM
same,CC50,"[7]; UACC-62, read-out: pLC50 (the source's name) (converted)",9.12 µM
same,TGI,"[7]; UACC-62, read-out: pTGI (converted)",0.661 µM
same,GI50,MOLT-4,0.155 µM
same,CC50,MOLT-4; [8],> 100 µM
same,TGI,MOLT-4; read-out: pTGI (converted),0.661 µM
same,GI50,BT-549,0.355 µM
same,CC50,BT-549; [8],67.6 µM
same,TGI,BT-549; read-out: pTGI (converted),15.5 µM
same,GI50,SK-MEL-5,0.263 µM
same,CC50,SK-MEL-5; [8],1.48 µM
same,TGI,SK-MEL-5; read-out: pTGI (converted),0.676 µM
same,GI50,RXF 393,0.0263 µM
same,LC50,RXF 393,0.724 µM
same,TGI,RXF 393; read-out: pTGI (converted),0.105 µM
same,GI50,SF-268,1.12 µM
same,CC50,SF-268; [8],91.2 µM
same,TGI,SF-268; read-out: pTGI (converted),14.5 µM
